Screening data from PubChem BioAssay.
This is a sample that favours compounds with a hit; in the whole collection about 2.4% have one here.
H9c2 protect = myocardial damage modulation in H9c2 cells; H9c2 cardiomyocytes, H2O2 injury protection, ATPLite, 2 h; protection from H2O2 cell death, % at 20 µM; hit rate 0.63% among 360,000;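 active means compounds giving at least 50% protection of heart cells from peroxide-induced death in the single-dose screen, raw or plate-pattern-corrected value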;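 further: 0% = DMSO wells with peroxide and 100% = DMSO wells without peroxide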
PP5 primary = inhibitors of human protein phosphatase 5 (PP5); hit rate 0.18% among 320,000; P53041; purified PP5c, OMFP substrate fluorescence; AID 1987; inhibition, % at 6.7 µM;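 active means inhibition above the campaign's mean inhibition across all tested compounds plus 3 SD, cut at about 9.5% in these data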;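 further: 0% = DMSO only and 100% = 100 µM cantharidin control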
p-CIP stab down = lowers stability of the mouse p/CIP coactivator protein; AID 1984; Q05BA5; decrease of EGFP signal, % at 10 µM; F442A p/CIP-EGFP cells, EGFP fluorescence, 16 h; hit rate 0.01% among 290,000;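 active means EGFP signal decrease of at least 30% at 10 µM or well 3 SD below plate mean, unless failing retest; inactive means the rest, including hits failing retest or dose response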
T cruzi repl = blocks replication of Trypanosoma cruzi | T. cruzi beta-gal in NIH3T3, luminescence, 90 h | inhibition, % (test concentration not listed) | hit rate 1.4% among 300,000;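 active means mean inhibition across valid replicates above about 55%, limit read from the data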;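 further: signal also drops with host cell toxicity which is not excluded here; 0% = plate median of DMSO wells and 100% = zero luminescence signal; higher percent means less beta-gal luminescence so fewer parasites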
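Incubation – ≥90 h infection period, 3 h prior cell attachment · System – NIH/3T3 fibroblasts plus reporter T. cruzi · Doses – compound pinned at 50 nL/well, DMSO · Read-out basis – percent inhibition of parasite-derived β-gal signal · Signal – luminescent β-galactosidase signal after 60 min lysis · Also added – 5000 T. cruzi trypomastigotes/well · Medium – Low-serum DMEM with 2% FBS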
GASC-1 inh = human JMJD2C demethylase inhibition; hit rate 0.069% among 330,000; inhibition, % at 2.35 µM; GST-JMJD2C(1-420) H3K9me3 demethylation, DELFIA europium;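 active means more than half of a compound's replicate wells show inhibition beyond 50%, single wells judged on their own value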;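 further: signal counts dimethyl H3K9 product captured on neutravidin plate; 0% = median of DMSO wells and 100% = 0.3 times that DMSO median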
Target sequence (Q9H3R0 1-420 limits assumed): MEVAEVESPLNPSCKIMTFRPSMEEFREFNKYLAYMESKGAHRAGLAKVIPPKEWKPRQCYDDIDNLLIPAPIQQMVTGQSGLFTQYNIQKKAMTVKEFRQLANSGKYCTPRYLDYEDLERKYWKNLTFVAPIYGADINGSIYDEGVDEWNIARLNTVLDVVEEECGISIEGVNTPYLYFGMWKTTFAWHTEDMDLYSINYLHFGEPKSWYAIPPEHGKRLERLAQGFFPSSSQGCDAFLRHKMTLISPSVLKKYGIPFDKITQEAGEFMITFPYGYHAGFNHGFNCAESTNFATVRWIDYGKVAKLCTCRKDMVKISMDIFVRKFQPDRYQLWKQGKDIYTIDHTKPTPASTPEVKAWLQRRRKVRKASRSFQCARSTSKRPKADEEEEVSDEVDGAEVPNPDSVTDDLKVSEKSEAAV
Fh CTSL1 inh = counter-screen for PFM18AAP inhibitors: inhibitors of F. hepatica cathepsin L1 | recombinant F. hepatica cathepsin L1, Z-Leu-Arg-MCA fluorescence | inhibition, % at 5.96 µM | hit rate 0.49% among 300,000;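 active means inhibition above the mean of all tested compounds plus 3 SD, set per screening campaign, cut at about 17% in these data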;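 further: 0% = plate median of test compound wells and 100% = 1 µM Z-Phe-Ala-diazomethylketone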
* hit, by the source's call; x = not tested or not shown.

SMILES	H9c2 protect	PP5 primary	p-CIP stab down	T cruzi repl	GASC-1 inh	Fh CTSL1 inh
Cc1ccc(C=Nc2ccc(N(C)C)cc2)o1	-15	3	-16	61*	4	0
Cc1nn(C(=O)CCC(=O)NCc2ccccc2Cl)c2ccccc12	2	-2	-4	-6	-3	20*
CNC(=O)COC(=O)c1ccc([N+](=O)[O-])cc1Cl	-4	3	-1	-16	3	18*
Cc1nc2ccc(C(=O)N/N=C/c3cc([N+](=O)[O-])ccc3O)cc2[nH]1	10	0	-5	-6	58*	0
CCOc1ccc(C(=O)NC(Cc2ccccc2)C(=O)OC)cc1 (configuration not stated)	-7	2	2	2	-82	0
COc1cccc(NC(=O)c2cc([N+](=O)[O-])ccc2NCc2cccnc2)c1	-3	2	1	-7	1	3
O=C(NCCCN1CCCC1=O)c1ccc([N+](=O)[O-])s1	0	-1	x	60*	5	3
CC(C)C(=O)N1CCCC1(C)C(=O)Nc1ccc(-n2cncn2)cc1 (configuration not stated)	2	x	x	x	x	x
COc1ccc(-c2nc(C#N)c(NCc3cccnc3)o2)cc1OC	-2	0	-10	64*	-2	2
COc1cc2c3nnc(-c4ccc(F)cc4)c-3cn(Cc3cccc(C)c3)c2cc1OC	-39	3	-7	7	1	3
CCCCn1nc(NC(=O)c2cccs2)c2cc3cc(OC)ccc3nc21	62*	5	1	11	-17	3
COc1cccc(CC2(CO)CCCN(Cc3[nH]c4ccc(C)cc4c3C)C2)c1 (configuration not stated)	-15	3	7	50	-9	-1
C/C(=N\Nc1cc(N2CCCCC2)nc(C)n1)c1ccc(Br)cc1	-21	5	-20	72*	12	0
COc1cc(-c2cc(O)c(-c3ccc4ccccc4n3)c(=O)[nH]2)cc(OC)c1OC	62*	x	x	x	x	x
OC[C@@H]1CN(CCNc2ccccc2)C[C@H](n2cnc3c(NCc4ccncc4)ncnc32)O1	-3	x	x	x	x	x
CN1CCN(/N=C/c2cccc(Cl)c2Cl)CC1	-1	-1	10	62*	-4	2
CCCCNC(=O)CC1N=C2c3ccccc3N=C(SCC(=O)Nc3cccc(OC)c3)N2C1=O (configuration not stated)	3	-4	-5	7	0	2
CC(=O)N(Cc1ccc(F)cc1)C1=C(NCc2ccccc2)C(=O)c2ccccc2C1=O	-36	x	6	67*	12	x
Cn1c2ccccc2c(=O)c2c(=O)n(Cc3ccco3)c(-c3ccc(Cl)cc3Cl)nc21	x	1	-3	64*	-6	2
O=C(Nc1ccccc1)c1cc(C2CCCCN2C(=O)c2ccccc2)on1 (configuration not stated)	-6	x	x	x	x	x
COc1ccc(CCC(=O)N2CCN(S(=O)(=O)c3ccc(C)cc3)CC2)cc1	-7	3	x	x	5	x
Cn1c(=O)c(=O)n(C)c2cc(S(=O)(=O)CCC(=O)Nc3c(F)c(F)c(F)c(F)c3F)ccc21	1	3	-1	41	0	3
CC(=O)Nc1cccc(NC(=O)CSc2ccc(-c3ccccn3)nn2)c1	67*	-1	1	6	-17	-5
Brc1cccc(CNCc2ccncc2)c1	4	-1	-4	51	0	-4
Clc1ccccc1-c1nc(N/N=C/c2cccnc2)c2ccccc2n1	78*	1	-13	1	-9	1
SMILES	H9c2 protect	PP5 primary	p-CIP stab down	T cruzi repl	GASC-1 inh	Fh CTSL1 inh
CC(Nc1nc(N2CCCCC2)nc2ccccc12)c1ccccc1 (configuration not stated)	-19	1	-14	64*	-8	-1
O=C(NCc1ccccc1F)C1CCCN1S(=O)(=O)c1ccc(Cl)cc1 (configuration not stated)	-7	-1	-2	7	-5	0
CCOCc1c(C(=O)NC2=Nc3ccccc3NC(CC)=C2C(=O)OCC)oc2ccccc12	68*	2	6	56*	-2	8
CCOc1cc(NC(=O)CCl)c(OCC)cc1NC(=O)CCl	-20	1	-8	17	2	88*
CC1CC1C(=O)N(C)CC(=O)Nc1ccccc1Br (configuration not stated)	-4	x	x	x	-11	x
CCOC(=O)c1c(-c2ccccc2)oc2ccc(OCC(O)CNCCN(C)C)cc12 (configuration not stated)	-18	2	9	79*	-6	-2
CCN1CCN(c2ccc(NC(=O)c3ccc([N+](=O)[O-])o3)cc2Cl)CC1	-38	x	-13	91*	-4	x
NC(=N\N=Cc1ccccc1)/C(N)=N/N=Cc1ccccc1	2	x	x	x	x	x
c1cncc(-c2nc(N3CCOCC3)c3ccccc3n2)c1	14	1	-1	14	-1	-2
Cc1ccc(S(=O)(=O)N(C)CC(=O)N(C)Cc2cccs2)cc1	5	x	x	x	x	x
C=C(C)Cn1c(N(CCO)Cc2ccccc2)nc2c1c(=O)[nH]c(=O)n2C	9	-1	-3	-19	6	4
O=c1c(Cl)c(Cl)cnn1Cc1nnc(-c2ccc(Cl)cc2)o1	-29	x	-26	60*	-13	x
COc1cccc(N2C(C(C)=O)=NN(c3ccccc3)C2c2ccc(N3CCOCC3)cc2)c1 (configuration not stated)	-8	1	-3	77*	-10	2
CCCOc1cccc(C2C(C(=O)c3cccs3)=C(O)C(=O)N2Cc2cccnc2)c1 (configuration not stated)	-1	2	0	-6	-20	2
C/C(=N\NC(=S)NCc1ccccc1)c1ccccc1	-8	2	3	-16	-5	2
COc1ccccc1N(/N=C1\Sc2ccccc2C1=O)C(C)=O	-10	3	-5	0	-2	30*
COc1ccc(COc2cc(-c3cccc(OC)c3)nc3ccc(NC(=O)c4ccc(C)cc4)cc23)cc1	12	-4	-2	23	5	1
COCCCNC(=O)c1ccc2c3c(onc13)-c1ccccc1C2=O	-18	3	-2	16	-2	22*
COc1cccc2cc(C(=O)OCc3ccccc3)c(=O)oc12	-1	-1	-3	-2	7	7
CCOC(=O)c1cc(-c2ccc(F)cc2)n(CCC(=O)NC2CCN(Cc3ccccc3)CC2)c1C	20	4	6	78*	-7	1
